Test results reported in ChEMBL document CHEMBL3774372, “Design, physico-chemical properties and biological evaluation of some new N-[(phenoxy)alkyl]- and N-{2-[2-(phenoxy)ethoxy]ethyl}aminoalkanols as anticonvulsant agents” (Bioorg Med Chem, 2016).
Activity calls are given as the source filed them. No cut-off for these calls is given here.

Key:
Mus musculus [1] = assay: Neurotoxicity in mouse at 100 mg/kg, ip after 2 hrs by rotarod test; assay type: toxicity, organism-based; conditions: in vivo
Method in brief: (§1)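 Mice were dosed ip with compound suspended in 0.5% methylcellulose. Rotarod: a 1 in. knurled rod turning at 6 rpm. Neurotoxicity was scored as failure to stay on the rod for at least 1 min in each of three trials. Results are given as the number of animals affected out of the number tested.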

Mus musculus [2] = assay: Neurotoxicity in mouse at 100 mg/kg, ip after 1 hr by rotarod test; assay type: toxicity, organism-based; conditions: in vivo; method in brief: as §1
Mus musculus [3] = assay: Anticonvulsant activity in mouse assessed as protection against maximal electric shock-induced seizures at 30 mg/kg, ip measured after 1 hr; assay type: functional, organism-based
Method in brief: (§2)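 Mice dosed ip with suspension in 0.5% methylcellulose; maximal electroshock applied at the listed time after dosing. Protection = abolition of hindlimb tonic extension component of seizure; reported as animals protected/animals tested.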

Rattus norvegicus [4] = assay: Neurotoxicity in rat at 30 mg/kg, ip after 4 hrs by rotarod test; assay type: toxicity, organism-based; conditions: in vivo
Rattus norvegicus [5] = assay: Anticonvulsant activity in rat assessed as protection against maximal electric shock-induced seizures at 30 mg/kg, po measured after 2 hrs; assay type: functional, organism-based
Method in brief: (§3)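 Rats dosed ip or orally as 0.5% methylcellulose suspension; maximal electroshock at listed time. Protection = abolition of hindlimb tonic extension; 4 rats per group, scored protected/tested.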

Rattus norvegicus [6] = assay: Anticonvulsant activity in rat assessed as protection against maximal electric shock-induced seizures at 30 mg/kg, ip measured after 4 hrs; assay type: functional, organism-based; method in brief: as §3
Rattus norvegicus [7] = assay: Neurotoxicity in rat at 30 mg/kg, po after 0.5 hrs by rotarod test; assay type: toxicity, organism-based; conditions: in vivo
Rattus norvegicus [8] = assay: Neurotoxicity in rat at 30 mg/kg, po after 1 hr by rotarod test; assay type: toxicity, organism-based; conditions: in vivo
Mus musculus [9] = assay: Neurotoxicity in mouse at 100 mg/kg, ip after 4 hrs by rotarod test; assay type: toxicity, organism-based; conditions: in vivo; method in brief: as §1
Rattus norvegicus [10] = assay: Anticonvulsant activity in rat assessed as protection against maximal electric shock-induced seizures at 30 mg/kg, ip measured after 1 hr; assay type: functional, organism-based; method in brief: as §3
Mus musculus [11] = assay: Anticonvulsant activity in mouse assessed as protection against maximal electric shock-induced seizures at 100 mg/kg, ip measured after 1 hr; assay type: functional, organism-based; method in brief: as §2
Rattus norvegicus [12] = assay: Neurotoxicity in rat at 30 mg/kg, po after 2 hrs by rotarod test; assay type: toxicity, organism-based; conditions: in vivo
Mus musculus [13] = assay: Neurotoxicity in mouse at 30 mg/kg, ip after 4 hrs by rotarod test; assay type: toxicity, organism-based; conditions: in vivo; method in brief: as §1
Rattus norvegicus [14] = assay: Neurotoxicity in rat at 30 mg/kg, po after […] by rotarod test; assay type: toxicity, organism-based; conditions: in vivo
Rattus norvegicus [15] = assay: Anticonvulsant activity in rat assessed as protection against maximal electric shock-induced seizures at 30 mg/kg, po measured after 4 hrs; assay type: functional, organism-based; method in brief: as §3
Rattus norvegicus [16] = assay: Anticonvulsant activity in rat assessed as protection against maximal electric shock-induced seizures at 30 mg/kg, po measured after […]; assay type: functional, organism-based
Rattus norvegicus [17] = assay: Neurotoxicity in rat at 30 mg/kg, ip after […] by rotarod test; assay type: toxicity, organism-based; conditions: in vivo
Mus musculus [18] = assay: Neurotoxicity in mouse at 30 mg/kg, ip after […] by rotarod test; assay type: toxicity, organism-based; conditions: in vivo
Mus musculus [19] = assay: Neurotoxicity in mouse at 30 mg/kg, ip after 1 hr by rotarod test; assay type: toxicity, organism-based; conditions: in vivo
Mus musculus [20] = assay: Anticonvulsant activity in mouse assessed as protection against maximal electric shock-induced seizures at 30 mg/kg, ip measured after 4 hrs; assay type: functional, organism-based; method in brief: as §2
Mus musculus [21] = assay: Anticonvulsant activity in mouse assessed as protection against maximal electric shock-induced seizures at 100 mg/kg, ip measured after 4 hrs; assay type: functional, organism-based; method in brief: as §2
Mus musculus [22] = assay: Anticonvulsant activity in mouse assessed as protection against 6 Hz psychomotor seizure at 100 mg/kg, ip after 4 hrs; assay type: functional, organism-based
Method in brief: (§4)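 Suspension in 0.5% methylcellulose given ip to mice; corneal stimulation with 0.2 ms monopolar rectangular pulses at 6 Hz for 3 s from a constant current device, mice restrained then released to observation cage. Protected if normal exploratory behaviour resumed within 10 s of stimulation. Scored as protected/tested, 4 mice per group.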

Mus musculus [23] = assay: Anticonvulsant activity in mouse assessed as protection against 6 Hz psychomotor seizure at 100 mg/kg, ip after 2 hrs; assay type: functional, organism-based; method in brief: as §4
Mus musculus [24] = assay: Anticonvulsant activity in mouse assessed as protection against maximal electric shock-induced seizures at 100 mg/kg, ip measured after […]; assay type: functional, organism-based
Rattus norvegicus [25] = assay: Neurotoxicity in rat at 30 mg/kg, po after 4 hrs by rotarod test; assay type: toxicity, organism-based; conditions: in vivo
Rattus norvegicus [26] = assay: Anticonvulsant activity in rat assessed as protection against maximal electric shock-induced seizures at 30 mg/kg, po measured after 1 hr; assay type: functional, organism-based; method in brief: as §3
Rattus norvegicus [27] = assay: Neurotoxicity in rat at 30 mg/kg, ip after 1 hr by rotarod test; assay type: toxicity, organism-based; conditions: in vivo
Rattus norvegicus [28] = assay: Neurotoxicity in rat at 30 mg/kg, ip after 2 hrs by rotarod test; assay type: toxicity, organism-based; conditions: in vivo
Rattus norvegicus [29] = assay: Anticonvulsant activity in rat assessed as protection against maximal electric shock-induced seizures at 30 mg/kg, po measured after 0.5 hrs; assay type: functional, organism-based; method in brief: as §3
Mus musculus [30] = assay: Neurotoxicity in mouse at 30 mg/kg, ip after 0.5 hrs by rotarod test; assay type: toxicity, organism-based; conditions: in vivo; method in brief: as §1
Mus musculus [31] = assay: Anticonvulsant activity in mouse assessed as protection against maximal electric shock-induced seizures at 100 mg/kg, ip measured after 0.5 hrs; assay type: functional, organism-based; method in brief: as §2
Rattus norvegicus [32] = assay: Neurotoxicity in rat at 30 mg/kg, ip after 0.5 hrs by rotarod test; assay type: toxicity, organism-based; conditions: in vivo

Structure (SMILES): Cc1cccc(OCCCN2CCCC(O)C2)c1C (configuration not stated)
- Activity (Mus musculus [1]): Non-toxic
- Activity (Mus musculus [2]): Non-toxic
- Activity (Mus musculus [3]): inactive
- Activity (Rattus norvegicus [4]): Non-toxic
- Activity (Rattus norvegicus [5]): inactive
- Activity (Rattus norvegicus [6]): inactive
- Activity (Rattus norvegicus [7]): Non-toxic
- Activity (Rattus norvegicus [8]): Non-toxic
- Activity (Mus musculus [9]): Non-toxic
- Activity (Rattus norvegicus [10]): inactive
- Activity (Mus musculus [11]): Active
- Activity (Rattus norvegicus [12]): Non-toxic
- Activity (Mus musculus [13]): Non-toxic
- Activity (Rattus norvegicus [14]): Non-toxic
- Activity (Rattus norvegicus [15]): inactive
- Activity (Rattus norvegicus [16]): inactive
- Activity (Rattus norvegicus [17]): Non-toxic
- Activity (Mus musculus [18]): Non-toxic
- Activity (Mus musculus [19]): Non-toxic
- Activity (Mus musculus [20]): inactive
- Activity (Mus musculus [21]): inactive
- Activity (Mus musculus [22]): inactive
- Activity (Mus musculus [23]): inactive
- Activity (Mus musculus [24]): Active
- Activity (Rattus norvegicus [25]): Non-toxic
- Activity (Rattus norvegicus [26]): inactive
- Activity (Rattus norvegicus [27]): Non-toxic
- Activity (Rattus norvegicus [28]): Non-toxic
- Activity (Rattus norvegicus [29]): inactive
- Activity (Mus musculus [30]): Non-toxic
- Activity (Mus musculus [31]): Active
- Activity (Rattus norvegicus [32]): Non-toxic
